# Experimental data: PubChem BioAssay
# Records with an inconclusive call do not appear. Activity calls are given as the source filed them.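 The calls were made as follows, unless noted: active = growth inhibition above 25% in both replicates, a cutoff set 3 SD above the mean; inconclusive = above 25% in only one replicate; inactive = the rest.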
# Legend:
# [1] = OD615 S. cerevisiae growth inhibition, permissive medium, pilot counter-assay, permissive growth control for S. cerevisiae lifespan shortening project (AID 705); conditions: OD615, 24 h, at 10 µM, hits give high values
# Method in brief: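 Material: engineered DeaD yeast; compound dosing: one dose 10 µM, DMSO 0.25% final; measure: yeast growth inhibition indicated by reduced 24 h OD615; detection: OD615 turbidity read; incubation: cells pre-grown 4 h, then 24 h compound exposure, 30 °C humidified; medium: permissive synthetic complete medium with raffinose and galactose carbon sources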
# [2] = Restrictive medium S. cerevisiae growth inhibition, OD615, pilot screen of yeast lifespan reduction project, restrictive growth control (AID 706;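 active = growth inhibition above a set limit, 3 SD over mean compound inhibition, in both replicates, cut at about 43% in these data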;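 also: modified DeaD lifespan yeast strain shifted to restrictive glucose medium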); conditions: OD615, 48 h, at 10 µM, hits give high values
# Method in brief: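 material = engineered S. cerevisiae DeaD strain | medium = glucose-based CSMM-D restrictive medium | times = 4 h pre-incubation, 48 h exposure at 30 °C | technique = OD615 absorbance reading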
# [3] = viability gain of MRP-1-high H69AR cells under doxorubicin, pilot screen, MRP-1 activator project, CellTiter-Glo, duplicate (AID 807;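 active = viability increase at or above a cutoff of the median across tested compounds plus 3 SD, cut at about 8.5% in these data, passing the limit was not always enough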;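 also: compound pretreatment 18-22 h then 72 h combined with doxorubicin; 0% = doxorubicin alone and 100% = vehicle without doxorubicin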); conditions: H69AR viability with doxorubicin, CellTiter-Glo luminescence; at 10 µM; hits give high values
# [4] = growth suppression of beta-catenin knockout HCT116, pilot screen, human colon tumor cells (AID 823;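 active = cell viability at or below a set limit in both duplicate runs, the limit being the all-compound median minus 4 SD, cut at about 23% in these data, passing the limit was not always enough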;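 also: 0% = wells killed by 20 µM Hyamine and 100% = untreated DMSO cell wells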); conditions: CellTiter-Glo, 60 h, at 10 µM, hits give low values
# [5] = growth suppression of PTEN-deleted HCT116, pilot screen, cell-based, HCT116 clonal line, CellTiter-Glo (AID 824;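 active = viability at or below 27.92% in each of two runs, the all-compound median minus 4 SD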;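 also: 0% = 20 µM Hyamine control and 100% = vehicle cell control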); conditions: 60 h, at 10 µM, hits give low values
# [6] = inhibitors of the yeast RAM network, pilot screen, dse1pr::URA3 reporter, 5-FOA selection (AID 869;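 active = inhibition over a set limit, the all-compound mean plus 3 SD, in both replicate runs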;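 also: 0% = DMSO wells with no growth and 100% = 10 µM 1-NA-PP1 with full growth; RAM network block rescues cells from 5-FOA so hits raise OD615 growth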); conditions: S. cerevisiae dse1pr::URA3 5-FOA growth, OD615, 2 d; at 10 µM; hits give high values; strain carries analog-sensitive mutant Cbk1 kinase
SMILES,growth inhibition [1],growth inhibition [2],viability increase [3],viability [4],viability [5],inhibition [6]
Cc1ccc(-c2nc(CS(=O)CC(=O)NCc3ccc(Cl)cc3)c(C)o2)cc1 (stereo not drawn),1.44% (inactive),-4.35% (inactive),-2.83% (inactive),73.5% (inactive),80.2% (inactive),3.42% (inactive)
Cc1ccc(CNC(=O)CS(=O)Cc2nc(-c3ccccc3C)oc2C)cc1 (stereo not drawn),-3.71% (inactive),1.06% (inactive),0.04% (inactive),90.3% (inactive),98.4% (inactive),1.06% (inactive)
C1=C(c2ccccc2)CCN(c2nc3ccccc3n3cnnc23)C1,-7.88% (inactive),11.2% (inactive),-3.98% (inactive),90.4% (inactive),86.8% (inactive),0.34% (inactive)
COc1ccccc1N1CCN(C(=O)c2cc3c(-c4ccc(Cl)cc4)nn(C)c3s2)CC1,-1.53% (inactive),13.8% (inactive),-4.63% (inactive),60.8% (inactive),47.9% (inactive),2.8% (inactive)
CCOc1ccc(NC(=O)C2CSC(c3ccncc3)=N2)cc1 (stereo not drawn),-3.44% (inactive),29.4% (inactive),-0.05% (inactive),98.3% (inactive),103% (inactive),0.675% (inactive)
COc1cc2c(cc1OC)C(C)N(C(=O)c1cc3ccccc3o1)CC2 (stereo not drawn),-11.9% (inactive),10.2% (inactive),-3.13% (inactive),37.3% (inactive),42.7% (inactive),1.52% (inactive)
CCOC(=O)c1ccc(NC(=O)c2ccc(C)c(S(=O)(=O)N3CCOCC3)c2)cc1,-7.03% (inactive),-5.64% (inactive),-3.41% (inactive),12.8% (active),–,0.87% (inactive)
Cn1cccc1Cc1nnc(SCC(=O)Nc2ccc3c(c2)OCCO3)n1CCc1ccccc1,6.56% (inactive),22.1% (inactive),-1.87% (inactive),90.2% (inactive),81% (inactive),2.25% (inactive)
CCN(CC)S(=O)(=O)c1cc(-c2nnc(-c3ccc(Br)cc3)o2)ccc1Cl,-10.3% (inactive),-14.6% (inactive),1.36% (inactive),–,41.7% (inactive),2.41% (inactive)
COC(=O)c1c(-c2ccc(F)cc2)csc1NC(=O)c1ccco1,-27.6% (inactive),0.595% (inactive),1.29% (inactive),78.5% (inactive),–,1.12% (inactive)
N#CC1=C2SCN(c3ccccc3)CN2C(=O)CC1c1ccccc1Cl (stereo not drawn),6.17% (inactive),–,-5.58% (inactive),97.2% (inactive),82.5% (inactive),2.58% (inactive)
N#CCSc1n[nH]c2nc3c(c(=O)n12)C1(CCCC1)Cc1ccccc1-3,-1.95% (inactive),28% (inactive),4.21% (inactive),102% (inactive),–,2.08% (inactive)
CCNC(=O)CCn1nc(-c2ccc(Cl)cc2)c2ccccc2c1=O,-10.9% (inactive),-10.1% (inactive),-5.74% (inactive),49.5% (inactive),–,0.575% (inactive)
Cc1cccc(N2CCN(C(=O)c3cc4c(=O)n(C)c5ccccc5c4n3C)CC2C)c1 (stereo not drawn),-3.86% (inactive),3.15% (inactive),-4.81% (inactive),–,–,1.81% (inactive)
Cc1c(/C=N/n2cnnc2)c2ccccc2n1CCOc1ccc(Cl)cc1,3.74% (inactive),17.6% (inactive),-4.25% (inactive),–,90% (inactive),4.12% (inactive)
CCC1(C)Cc2ccccc2-c2nc3n(c(=O)c21)CCCCC3 (stereo not drawn),-8.71% (inactive),-14.2% (inactive),-1.36% (inactive),88.1% (inactive),–,4.02% (inactive)
CCOC(=O)c1[nH]c(C)c(C(=O)N2CCOCC2)c1C,-6.62% (inactive),-4.17% (inactive),-0.92% (inactive),109% (inactive),104% (inactive),3.29% (inactive)
CCC(C)(C(=O)NC1CCCC1)N(C(=O)CNC(C)=O)c1ccc(C)cc1 (stereo not drawn),-1.46% (inactive),-5.89% (inactive),-0.57% (inactive),94.2% (inactive),96.7% (inactive),2.1% (inactive)
CC(C)n1c(C(=O)OCC(=O)NCc2ccc3c(c2)OCO3)cc2sccc21,-10.2% (inactive),-12.8% (inactive),-6.26% (inactive),53.4% (inactive),–,2.71% (inactive)
Cc1ccc(-c2nc3cnccn3c2Nc2ccc3c(c2)OCCO3)o1,-11.4% (inactive),-5.81% (inactive),-5.2% (inactive),92.4% (inactive),–,1.19% (inactive)

SMILES,growth inhibition [1],growth inhibition [2],viability increase [3],viability [4],viability [5],inhibition [6]
Cc1c(C(=O)NCc2cccs2)oc2ccc(S(=O)(=O)N3CCOCC3)cc12,-0.625% (inactive),-4.37% (inactive),-4.32% (inactive),79.6% (inactive),–,0.46% (inactive)
COC(=O)c1ccc(CSc2ccc3nnc(-c4cccc(F)c4)n3n2)o1,6.12% (inactive),49% (active),-3.24% (inactive),87.9% (inactive),91.4% (inactive),-0.025% (inactive)
COc1cc(C2CC(=O)c3c([nH]c(C(=O)OCCOC(C)C)c3C)C2)cc(OC)c1OC (stereo not drawn),-15.2% (inactive),-28.2% (inactive),-2.78% (inactive),–,42.7% (inactive),1.85% (inactive)
C=CCn1c(SCc2cc(=O)n3ccsc3n2)nc2scc(C3CC3)c2c1=O,-3.27% (inactive),-5.57% (inactive),-3.7% (inactive),–,91.8% (inactive),2.79% (inactive)
CCOC(=O)CSc1nc2c(c(=O)n(C)c(=O)n2C)n1Cc1ccccc1F,-8.61% (inactive),2.55% (inactive),0.38% (inactive),95.9% (inactive),93.6% (inactive),2% (inactive)
CCN1CCN(CC(=O)Nc2cccc(C)c2)C(=O)C1=O,-9.91% (inactive),-0.21% (inactive),-1.01% (inactive),99.6% (inactive),95.6% (inactive),1.27% (inactive)
CSc1nc(NCCOCCO)c2sc3nc(-c4ccco4)c4c(c3c2n1)CCC4,-7.22% (inactive),0.84% (inactive),-4.7% (inactive),81.3% (inactive),–,1.51% (inactive)
CC1CCN(c2nc3c(c(=O)[nH]c(=O)n3C)n2CCCc2ccccc2)CC1,-15.8% (inactive),-41.8% (inactive),-3.5% (inactive),79.9% (inactive),72.9% (inactive),1.45% (inactive)
C(=C\c1ccccc1)/CN1CCN(c2ncnc3c2oc2ccccc23)CC1,-2.64% (inactive),-6.73% (inactive),-3.8% (inactive),–,–,1.36% (inactive)
CCCCN(C)CCCNC(=O)Cn1c(=O)sc2ccccc21,-8.58% (inactive),-10.9% (inactive),-3.13% (inactive),–,97.5% (inactive),1.33% (inactive)
COc1ccc(C)cc1NC(=O)CSc1nnc(-c2ccccn2)n1Cc1ccco1,-2.92% (inactive),7.74% (inactive),-2.4% (inactive),95.7% (inactive),88.2% (inactive),1% (inactive)
Cc1noc(/C=C/N(C)C)c1S(=O)(=O)N1CCCC(C(=O)NCc2ccc(F)cc2)C1 (stereo not drawn),-4.61% (inactive),-8.86% (inactive),–,90.1% (inactive),85.8% (inactive),–
O=C(Cn1cc2c(n1)CCCCC2)NCCCN1CCOCC1,-9.29% (inactive),-6.7% (inactive),0.92% (inactive),112% (inactive),99.8% (inactive),2.08% (inactive)
COc1ccc(C(=O)/C=C/Nc2cc(C)on2)cc1,-11.9% (inactive),-11.9% (inactive),-0.71% (inactive),–,97% (inactive),–
COc1ccc(Nc2nc(N)nc(CN3CCC(Cc4ccccc4)CC3)n2)cc1,6.83% (inactive),-0.085% (inactive),-6.58% (inactive),–,35.8% (inactive),0.1% (inactive)
COc1ccc(-c2nc(CS(=O)CC(=O)NCc3ccc4c(c3)OCO4)c(C)o2)cc1 (stereo not drawn),4.12% (inactive),14.1% (inactive),-1.69% (inactive),94.7% (inactive),91.1% (inactive),2.02% (inactive)
O=C(CCCCn1c(=O)[nH]c2ccsc2c1=O)NCC1CCCO1 (stereo not drawn),2.62% (inactive),-0.86% (inactive),-3.45% (inactive),97.1% (inactive),–,1.61% (inactive)
COC(=O)CNc1c(-c2ccccn2)nc2ccc(Br)cn12,-20.4% (inactive),10.8% (inactive),-2.57% (inactive),89.2% (inactive),–,0.175% (inactive)
COc1ccc(-c2cc(CCCC(=O)NCc3ccccn3)no2)cc1,-5.78% (inactive),8.54% (inactive),-1.34% (inactive),98.8% (inactive),97.8% (inactive),1.08% (inactive)
COc1ccc(N(CC(=O)NCCSc2ccccn2)S(C)(=O)=O)cc1Cl,-5.09% (inactive),-6.72% (inactive),-3.81% (inactive),–,97.3% (inactive),1.44% (inactive)
